# NPY-Y1 PAM-ag – human NPY-Y1 potentiation or agonism, primary screen | 0.37% of 220,000 active | activation, % at 3.6 µM | P25929 | NPY-Y1 expressing cells, potentiator/agonist activation; in the data active = activation above about 33%, passing the limit was not always enough;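 note: cells stimulated with NPY at EC10 then isoproterenol at EC100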
# WT yeast gro inh – growth inhibition of WT yeast, mitochondrial fusion screen. mitochondrial fusion phenotypic screen, WT strain. 2.1% of 190,000 active. inhibition, % at 10 µM; in the data active = inhibition above about 58%; tested in S. cerevisiae
# RAM inhibit – blocks the yeast RAM network; S. cerevisiae dse1pr::URA3 reporter, 5-FOA growth OD615, 2 d; analog-sensitive cbk1-as2 kinase mutant strain; inhibition, % at 50 µM; 1.8% of 190,000 active;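 active = inhibition above a set limit, 3 SD over mean compound inhibition, cut at about 8.4% in these data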;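 note: inhibition rescues growth on 5-FOA so higher OD means more RAM inhibition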
# NPY Y2 blocker – NPY-Y2 (human) receptor antagonism | inhibition, % at 2.7 µM | AID 793 | NPY-Y2 expressing cells, antagonist mode | P49146 | 0.99% of 140,000 active; in the data active = inhibition above about 17%
# Target sequence (P49146 whole entry, looked up): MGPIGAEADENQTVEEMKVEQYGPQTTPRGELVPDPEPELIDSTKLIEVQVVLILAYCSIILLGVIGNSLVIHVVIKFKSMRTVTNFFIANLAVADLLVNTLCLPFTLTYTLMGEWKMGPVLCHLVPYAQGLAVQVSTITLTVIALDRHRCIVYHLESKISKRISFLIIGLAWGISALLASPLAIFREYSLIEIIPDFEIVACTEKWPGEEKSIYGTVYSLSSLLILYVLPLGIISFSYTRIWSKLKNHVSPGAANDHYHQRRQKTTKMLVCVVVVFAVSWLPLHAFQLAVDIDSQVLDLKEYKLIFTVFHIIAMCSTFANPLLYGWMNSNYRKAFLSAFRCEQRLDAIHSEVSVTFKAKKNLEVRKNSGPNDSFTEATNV
# NPY2 pot ag – potentiates or activates human NPY-Y2 receptor; P49146; cells expressing NPY-Y2, potentiator/agonist read-out; activation, % at 3.6 µM; 0.45% of 220,000 active; in the data active = activation above about 27%;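 note: cells stimulated with NPY near EC25 plus isoproterenol at EC100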
# NPY-Y1 antag – NPY-Y1 (human) receptor antagonism. HEK293-CNG Y1 cells, membrane potential fluorescence; NPY at EC95, then isoproterenol. inhibition, % at 3.6 µM. 1% of 200,000 active. AID 1040;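 active = inhibition above the campaign mean inhibition of all tested compounds plus 3 SD, cut at about 20% in these data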
#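 Material: HEK293 cells co-expressing NPY Y1 receptor and cyclic-nucleotide gated channel. Timing: compound incubation 1 h at room temperature, readout 45 min post-stimulation. Signal: fluorescence, membrane potential probe.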
# NPY-Y2 pot conf – confirmation of human NPY-Y2 receptor potentiators or agonists; shares compounds with NPY2 pot ag; activation, % at 3.6 µM; cell-based NPY-Y2 potentiator/agonist assay; 20% of 450 active; in the data active = activation above about 33%
# NPY-Y1 counter – counter-screen for NPY-Y2 potentiators or agonists: NPY-Y1 potentiators or agonists; shares compounds with NPY2 pot ag; Y1 HEK293-CNG cells, membrane potential fluorescence; activation, % at 3.6 µM; 20% of 450 active; AID 1651; in the data active = activation above about 45%;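 note: cells stimulated with submaximal NPY then isoproterenol with phosphodiesterase inhibitor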
# NPY-Y1 ag 2 – counter-screen for NPY-Y2 potentiators: agonists of human NPY-Y1; activation, % at 3.6 µM; HEK293 Y1-CNGC, membrane potential fluorescence, agonism; 37% of 450 active; shares compounds with NPY2 pot ag;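 active = activation above the mean of DMSO-only control wells plus 3 SD, cut at about 18% in these data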;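 note: cells stimulated with 1 µM isoproterenol plus the PDE inhibitor Ro 20-1724; Y1 agonists lower the membrane potential dye signal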
# CNGC inh – blocks CNG channel activity, counter-screen for NPY-Y2 potentiators; shares compounds with NPY2 pot ag; HEK293-CNG parental, isoproterenol cAMP, membrane potential fluorescence; inhibition, % at 3.6 µM; 32% of 450 active; AID 1703;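 active = inhibition above the control-well mean plus 3 SD of those wells, cut at about 22% in these data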
# Y2 agonist ctr – activates human NPY-Y2 receptor in potentiator counter-screen | HEK293 Y2/CNGC cells, membrane potential fluorescence, agonist mode | AID 1710 | shares compounds with NPY2 pot ag | activation, % at 3.6 µM | 56% of 450 active;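 active = activation above the mean of solvent-only control wells plus 3 SD, cut at about 10% in these data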;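 note: cells stimulated by isoproterenol with no NPY added so direct agonism is tested; agonism lowers probe fluorescence through less cAMP and CNG channel opening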
# Hits are given with their value; i = inactive; nt = not tested or not shown. An excerpt weighted towards active compounds, which were near 4.9% of everything screened.
SMILES,NPY-Y1 PAM-ag,WT yeast gro inh,RAM inhibit,NPY Y2 blocker,NPY2 pot ag,NPY-Y1 antag,NPY-Y2 pot conf,NPY-Y1 counter,NPY-Y1 ag 2,CNGC inh,Y2 agonist ctr
CC(C)OC(=O)C(C)Nc1n[nH]c(=S)[nH]c1=O (configuration not stated),i,i,i,nt,73.2,i,i,i,i,i,11.5
CCCN1Cc2cccc(C(=O)N3CCN(c4ccccc4)CC3)c2C1=O,i,i,i,i,38.0,i,i,i,i,i,i
Cc1ccc(C(=O)Nc2nc3ccccc3n2CCN2CCCC2)cc1,i,i,i,i,43.9,i,49.9,49.5,19.2,38.6,47.5
O=C(NCCCn1ccnc1)c1cc(-c2ccc(Cl)cc2)nc2ccccc12,i,i,i,i,i,i,nt,nt,nt,nt,nt
CCOC(=O)Nc1nnc(-c2cccc(OC)c2)s1,i,i,i,i,48.8,i,i,i,24.7,i,i
CCCOC(=O)NC(CC)COC(=O)Nc1cccc(C)c1C (configuration not stated),i,i,i,i,33.1,i,i,i,i,i,i
CN(C)CCN(C(=O)c1ccc(Br)s1)c1nc2cc3c(cc2s1)OCCO3,i,i,i,nt,i,i,nt,nt,nt,nt,nt
Nc1cc(-c2ccc(Br)cc2)nn1Cc1ccccc1,i,i,i,nt,36.1,i,i,i,i,i,27.5
O=C(CC1C(=O)NCCN1C(=O)Nc1ccc(Cl)cc1)Nc1ccc(F)cc1 (configuration not stated),i,i,i,nt,28.9,i,55.2,74.9,57.9,57.2,50.4
Cn1c(N)c(C(=O)N/N=C/c2ccccc2)sc1=S,i,nt,nt,nt,39.6,nt,i,i,23.1,33.4,16.7
COc1ccc(C(=O)/C=C/Nc2cc(C)on2)cc1,i,i,i,i,i,i,nt,nt,nt,nt,nt
COc1ccccc1-c1cc(C(=O)Nc2cc(C)nn2-c2ccccc2)no1,i,i,i,i,i,i,nt,nt,nt,nt,nt
CC1(C)C(=O)OC(/C=C\c2ccccc2)C(C)(C)C1=O (configuration not stated),i,i,i,nt,33.0,i,i,i,i,i,i
COc1ccc(C(C)=O)cc1COC(=O)c1ccc2c(c1)OCO2,i,i,i,i,i,i,nt,nt,nt,nt,nt
COc1ccc2c(CC(=O)O)cc(=O)oc2c1,i,nt,nt,nt,i,nt,nt,nt,nt,nt,nt
Nc1nnc(CC(=O)Nc2ccccc2)s1,i,nt,nt,nt,47.1,nt,i,i,i,i,i
CCCn1c(CCC(=O)O)nc2cc(S(N)(=O)=O)ccc21,i,nt,nt,nt,104.2,nt,i,i,i,i,i
COC(=O)Cc1[nH]nc2c1C(c1cc(OC)c(OC)c(OC)c1)C(C#N)=C(N)O2 (configuration not stated),i,nt,nt,nt,i,nt,nt,nt,nt,nt,nt
CCCn1c(SCC(=O)Nc2cccc(C)n2)nc2c1c(=O)n(C)c(=O)n2C,i,i,i,nt,i,i,nt,nt,nt,nt,nt
COc1ccc(-c2cc(C(F)(F)F)nc(SCCC(=O)N3CCN4CCCC4C3)n2)cc1 (configuration not stated),i,i,i,i,i,i,nt,nt,nt,nt,nt
COC(=O)CN1C(=S)N(c2ccc(Cl)cc2)C(=O)C1CC(=O)Nc1ccc(F)cc1 (configuration not stated),i,i,i,i,30.1,i,i,57.6,43.0,46.4,37.9
CC(=O)C(=Nc1ccc(Cl)cc1Cl)NNc1cccc(Cl)c1,i,i,i,i,33.3,i,i,i,i,i,27.6
CCOc1ccccc1CNCCNCC(C)O (configuration not stated),i,i,i,nt,i,i,nt,nt,nt,nt,nt
COc1ccc(C(=O)C2CCCN(Cc3cccn3-c3nccs3)C2)cc1OC (configuration not stated),i,nt,nt,nt,i,nt,nt,nt,nt,nt,nt
N#CC(c1ccncc1)(c1ncc(C(F)(F)F)cc1Cl)N1CCOCC1 (configuration not stated),i,i,i,nt,i,i,nt,nt,nt,nt,nt
SMILES,NPY-Y1 PAM-ag,WT yeast gro inh,RAM inhibit,NPY Y2 blocker,NPY2 pot ag,NPY-Y1 antag,NPY-Y2 pot conf,NPY-Y1 counter,NPY-Y1 ag 2,CNGC inh,Y2 agonist ctr
COC(C(=O)Nc1ccc(F)c(F)c1)c1ccccc1 (configuration not stated),i,nt,nt,i,i,i,nt,nt,nt,nt,nt
O=C(Nc1ccccc1)C1CCCN(C(=O)c2ccc(Cl)cc2)C1 (configuration not stated),i,i,i,nt,i,i,nt,nt,nt,nt,nt
COc1ccc(NC(=O)C(=S)NC2CCCCC2)cc1,i,i,i,nt,31.4,i,i,i,i,i,i
Cc1cc(C)c2sc(N(CCCN(C)C)C(=O)c3ccc(Br)s3)nc2c1,i,94.3,i,nt,36.9,i,73.5,87.8,67.5,74.9,81.3
O=c1[nH]cc(COCC(F)CCl)c(=O)[nH]1 (configuration not stated),i,nt,nt,nt,93.1,nt,i,i,i,i,i
Cc1ccc(NC(=O)CSc2nc(-c3ccco3)cc(C(F)(F)F)n2)cc1C,i,i,i,i,i,i,nt,nt,nt,nt,nt
Cc1ccc(NS(=O)(=O)c2cc(C(=O)NCc3ccccn3)ccc2Cl)cc1,i,i,i,i,i,i,nt,nt,nt,nt,nt
COC(=O)CN1C(=S)N(c2ccc(Cl)cc2)C(=O)C1CC(=O)Nc1ccc(Cl)cc1 (configuration not stated),i,i,i,i,54.7,i,48.8,71.6,67.5,59.8,66.9
O=C1C(Cl)=C(Nc2ccc(O)cc2)C(=O)c2ccccc21,i,nt,nt,nt,36.5,nt,i,i,i,29.4,32.6
Cc1[nH]c2ccccc2c1/C=C(\C#N)C(=O)NCc1ccccc1,i,i,i,i,i,i,nt,nt,nt,nt,nt
CC(C)c1ccc(/C=C2\CC/C(=C\C=N\N(C)C)C2=O)cc1,i,i,i,i,i,i,nt,nt,nt,nt,nt
CCN(CC)c1ccc(NC(=O)/C=C\c2ccccc2Cl)cc1,i,i,i,i,30.6,i,i,i,24.7,27.0,26.7
Cn1cnc2c(N/N=C/c3cccs3)ncnc21,i,nt,nt,nt,63.8,nt,i,i,i,i,i
OC(COc1ccc(-c2ccccc2)cc1)CN1CCOCC1 (configuration not stated),i,i,i,nt,56.3,i,i,i,i,i,i
Oc1ccccc1Nc1nc(NCc2ccccc2)c2ccccc2n1,i,86.0,i,nt,36.3,i,46.8,56.3,44.6,48.0,45.4
COc1ccc(S(=O)(=O)Nc2ccc(S(=O)(=O)Nc3ccc(F)cc3)cc2)cc1C,i,i,9.6,i,33.8,i,i,i,26.9,22.5,21.1
N#CC1(Cc2ccc([N+](=O)[O-])cc2)c2ccccc2C=CN1C(=O)c1ccccc1 (configuration not stated),i,i,i,i,i,i,nt,nt,nt,nt,nt
